According to ChEMBL document CHEMBL1136765, “1,3-dioxolane-based ligands as a novel class of alpha1-adrenoceptor antagonists” (J Med Chem, 2003):

Columns and labels:
Format in all cases: functional, tissue-based
[1] = target: T1, Alpha-1D adrenergic receptor (Rattus norvegicus, UniProt P23944); experiment: Antagonistic activity against (-)-noradrenaline-induced contraction of rat thoracic aorta (Alpha-1D adrenergic receptor); settings: read-out: pA2 (converted)
T1 sequence (P23944 whole entry): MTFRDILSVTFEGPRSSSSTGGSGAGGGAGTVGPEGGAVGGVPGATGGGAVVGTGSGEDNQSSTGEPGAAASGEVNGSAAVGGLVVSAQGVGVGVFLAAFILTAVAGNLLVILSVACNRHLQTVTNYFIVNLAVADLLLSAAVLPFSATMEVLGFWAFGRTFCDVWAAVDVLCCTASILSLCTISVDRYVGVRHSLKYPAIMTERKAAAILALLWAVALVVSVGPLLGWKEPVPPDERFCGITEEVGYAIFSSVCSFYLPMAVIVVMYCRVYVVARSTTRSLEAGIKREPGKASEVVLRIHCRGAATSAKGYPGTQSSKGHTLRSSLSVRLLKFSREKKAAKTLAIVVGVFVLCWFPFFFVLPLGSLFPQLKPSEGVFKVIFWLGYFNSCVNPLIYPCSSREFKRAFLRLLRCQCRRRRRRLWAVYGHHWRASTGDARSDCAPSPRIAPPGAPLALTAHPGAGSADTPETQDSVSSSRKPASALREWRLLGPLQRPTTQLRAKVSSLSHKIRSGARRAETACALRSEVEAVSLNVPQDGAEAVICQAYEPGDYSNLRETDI
In short: (§1)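 Endothelium-denuded rat thoracic aorta strips (denudation confirmed by no 100 µM acetylcholine relaxation after 1 µM noradrenaline) in Tyrode, 1 g tension, ≥2 h equilibration. Cumulative (-)-noradrenaline curves at 1 h intervals; third as control, antagonist 30 min before fourth.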

[2] = target: T2, Alpha-1B adrenergic receptor (Rattus norvegicus) (UniProt P15823); experiment: Inhibition of (-)-phenylephrine-induced contraction of rat spleen (Alpha-1B adrenergic receptor )
T2 sequence (whole entry): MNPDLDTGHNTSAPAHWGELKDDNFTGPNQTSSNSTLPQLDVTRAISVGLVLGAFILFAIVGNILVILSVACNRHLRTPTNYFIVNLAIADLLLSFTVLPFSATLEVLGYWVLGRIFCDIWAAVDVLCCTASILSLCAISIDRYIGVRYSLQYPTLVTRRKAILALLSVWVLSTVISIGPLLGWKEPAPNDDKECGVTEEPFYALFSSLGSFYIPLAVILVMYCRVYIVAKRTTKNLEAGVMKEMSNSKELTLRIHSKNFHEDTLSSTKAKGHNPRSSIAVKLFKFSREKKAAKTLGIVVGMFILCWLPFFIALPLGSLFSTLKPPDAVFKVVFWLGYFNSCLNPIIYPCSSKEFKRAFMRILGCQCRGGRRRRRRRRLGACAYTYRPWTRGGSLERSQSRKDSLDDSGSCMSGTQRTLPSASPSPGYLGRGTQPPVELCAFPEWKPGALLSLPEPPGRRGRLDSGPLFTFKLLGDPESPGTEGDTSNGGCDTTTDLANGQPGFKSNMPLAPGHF
In short: (§2)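 Rat spleen strips in buffer containing 4 µM propranolol to block β-adrenoceptors, 1 g resting tension, 2 h equilibration. Isometric cumulative phenylephrine curves at 30 min intervals; first discarded, second control.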

[3] = target: T3, Alpha-1D adrenergic receptor (Rattus norvegicus) (UniProt P23944); experiment: Inhibition of (-)-noradrenaline-induced contraction of rat thoracic aorta (Alpha-1D adrenergic receptor); in short: as §1
T3 sequence (whole entry): T1 sequence (P23944 whole entry)

[4] = target: T4, Alpha-1B adrenergic receptor (Rattus norvegicus, UniProt P15823); experiment: Antagonistic activity against (-)-phenylephrine-induced contraction of rat spleen (Alpha-1B adrenergic receptor ); settings: read-out: pA2 (converted); in short: as §2
T4 sequence (P15823 whole entry): T2 sequence (whole entry)

[5] = target: T5, Alpha-1A adrenergic receptor (Rattus norvegicus, UniProt P43140); experiment: Antagonistic activity against (-)-noradrenaline-induced contraction of rat prostatic vas deferens (alpha1A receptor); settings: read-out: pA2 (converted)
T5 sequence (P43140 whole entry): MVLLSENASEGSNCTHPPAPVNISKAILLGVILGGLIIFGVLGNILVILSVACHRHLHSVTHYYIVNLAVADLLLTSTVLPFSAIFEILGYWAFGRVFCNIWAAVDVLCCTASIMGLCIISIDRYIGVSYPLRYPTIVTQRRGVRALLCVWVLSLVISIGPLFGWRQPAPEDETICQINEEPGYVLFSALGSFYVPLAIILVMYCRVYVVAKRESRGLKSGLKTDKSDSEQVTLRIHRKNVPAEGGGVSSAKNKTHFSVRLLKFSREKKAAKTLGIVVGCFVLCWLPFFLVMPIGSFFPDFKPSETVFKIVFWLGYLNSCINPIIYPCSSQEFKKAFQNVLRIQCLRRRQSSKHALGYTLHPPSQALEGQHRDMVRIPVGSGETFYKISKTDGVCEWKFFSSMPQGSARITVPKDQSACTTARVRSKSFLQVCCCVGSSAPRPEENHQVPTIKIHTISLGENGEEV
In short: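 Rat prostatic vas deferens portion equilibrated 60 min, washed every 15 min, primed twice with 10 µM noradrenaline, re-equilibrated 60 min; control noradrenaline concentration-response curve, then antagonist 30 min before repeat curve.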

SMILES | Kb [1] | pKb [2] | pKb [3] | Kb [4] | Kb [5]
O=C(O)C(=O)O.c1ccc(OCCNCC2COC(c3ccccc3)(c3ccccc3)O2)cc1 (centres undefined) | 0.00427 µM | 5.86 | – | – | –
CN(CCOc1ccccc1)CC1COC(c2ccccc2)(c2ccccc2)O1.O=C(O)C(=O)O (centres undefined) | – | 5.31 | 6.06 | – | –
COc1ccccc1OCCNCC1COC(c2ccccc2)(c2ccccc2)O1.O=C(O)C(=O)O (centres undefined) | 0.00224 µM | – | – | 0.0437 µM | 0.0295 µM
C[N+](C)(CCOc1ccccc1)CC1COC(c2ccccc2)(c2ccccc2)O1.O=C([O-])C(=O)O (centres undefined) | – | 5.6 | 6.19 | – | –
